Laboratory results taken from ChEMBL document CHEMBL4190188, “Neuroprotective Activity of Cerebrosides from Typhonium giganteum by Regulating Caspase-3 and Bax/Bcl-2 Signaling Pathways in PC12 Cells” (J Nat Prod, 2017).
Calls of active or inactive are those of the source. The rule behind the calls is not given here.

Tests used:
PC-12 [1] = test: cells; details: Rattus norvegicus, PC-12, 24 h
PC-12 [2] = test: Neuroprotective activity against 12.5 mM glutamate-induced toxicity in rat PC12 cells assessed as cell viability at 10 uM after 24 hrs by MTT assay; format: functional, cell-based
Outline: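 Concentration-response run in PC12 cells co-exposed 24 h to 12.5 mM glutamate and compound at 0.1, 1, 5, 10, 15 or 20 μM. Viability by MTT (4 h at 37 °C, formazan in DMSO, A570), relative to untreated control; mean ± SD, n = 6.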

PC-12 [3] = test: Cytotoxicity against rat PC12 cells assessed as decrease in cell viability at 20 uM after 24 hrs by MTT assay; format: cell-based; details: pc-12, 24 h
Outline: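 PC12 cells grown in DMEM with 10% FBS at 37 °C and 5% CO2, seeded at 10 000 cells/well and cultured 24 h. Compound added at 20 μM without glutamate (DMSO stock at 1000× final). Then MTT (5 mg/mL stock) added for 4 h at 37 °C, formazan dissolved in DMSO, and A570 read. Viability given as % of untreated control.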

PC-12 [4] = test: Neuroprotective activity against 12.5 mM glutamate-induced toxicity in rat PC12 cells assessed as cell viability at 0.1 uM after 24 hrs by MTT assay
PC-12 [5] = test: Neuroprotective activity against 12.5 mM glutamate-induced apoptosis in rat PC12 cells assessed as late apoptotic cells at 10 uM after 24 hrs by Annexin V-FITC/propidium iodide staining based flow cytometry (reference value: 45.53%); format: functional
PC-12 [6] = test: Neuroprotective activity against 12.5 mM glutamate-induced apoptosis in rat PC12 cells assessed as early apoptotic cells at 0.1 uM after 24 hrs by Annexin V-FITC/propidium iodide staining based flow cytometry (reference value: 1.04%); format: functional
PC-12 [7] = test: Induction of apoptosis in rat PC12 cells assessed as early apoptotic cells at 10 uM after 24 hrs by Annexin V-FITC/propidium iodide staining based flow cytometry (reference value: 1.04%); format: cell-based; details: pc-12, 24 h
PC-12 [8] = test: Neuroprotective activity against 12.5 mM glutamate-induced apoptosis in rat PC12 cells assessed as decrease in caspase 3 level after 24 hrs by chemiluminescence based Western blot analysis; format: functional, cell-based
Outline: (§1)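 PC12 cells exposed 24 h to compound at 0.1, 1 or 10 μM, with or without 12.5 mM glutamate. Protein extracted in lysis buffer and quantified by BCA. Equal amounts run on 12% SDS-PAGE, blotted to nitrocellulose, blocked in 5% nonfat milk, then primary antibodies overnight at 4 °C and HRP secondaries. Cytochrome c measured in the cytosolic fraction. Mean ± SD, n = 3.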

PC-12 [9] = test: Neuroprotective activity against 12.5 mM glutamate-induced apoptosis in rat PC12 cells assessed as decrease in Bax level at 0.1 to 10 uM after 24 hrs by chemiluminescence based Western blot analysis; format: functional, cell-based
Outline: as §1

PC-12 [10] = test: Neuroprotective activity against 12.5 mM glutamate-induced apoptosis in rat PC12 cells assessed as decrease in caspase 9 level after 24 hrs by chemiluminescence based Western blot analysis; format: functional, cell-based
Outline: as §1

PC-12 [11] = test: Induction of apoptosis in rat PC12 cells assessed as late apoptotic cells at 10 uM after 24 hrs by Annexin V-FITC/propidium iodide staining based flow cytometry (reference value: 45.53%); format: cell-based; details: pc-12, 24 h
PC-12 [12] = test: Neuroprotective activity against 12.5 mM glutamate-induced apoptosis in rat PC12 cells assessed as late apoptotic cells at 0.1 uM after 24 hrs by Annexin V-FITC/propidium iodide staining based flow cytometry (reference value: 45.53%); format: functional
PC-12 [13] = test: Neuroprotective activity against 12.5 mM glutamate-induced apoptosis in rat PC12 cells assessed as decrease in cytochrome c level at 0.1 to 10 uM after 24 hrs by chemiluminescence based Western blot analysis; format: functional, cell-based
Outline: as §1

PC-12 [14] = test: Neuroprotective activity against 12.5 mM glutamate-induced apoptosis in rat PC12 cells assessed as late apoptotic cells at 1 uM after 24 hrs by Annexin V-FITC/propidium iodide staining based flow cytometry (reference value: 45.53%); format: functional
PC-12 [15] = test: Neuroprotective activity against 12.5 mM glutamate-induced apoptosis in rat PC12 cells assessed as increase in Bcl-2 level at 0.1 to 10 uM after 24 hrs by chemiluminescence based Western blot analysis; format: functional, cell-based
Outline: as §1

PC-12 [16] = test: Neuroprotective activity against 12.5 mM glutamate-induced apoptosis in rat PC12 cells assessed as early apoptotic cells at 1 uM after 24 hrs by Annexin V-FITC/propidium iodide staining based flow cytometry (reference value: 1.04%); format: functional
PC-12 [17] = test: Neuroprotective activity against 12.5 mM glutamate-induced apoptosis in rat PC12 cells assessed as early apoptotic cells at 10 uM after 24 hrs by Annexin V-FITC/propidium iodide staining based flow cytometry (reference value: 1.04%); format: functional

EC50 (PC-12 [1]) [µM]	Compound	Activity (PC-12 [2])	Activity (PC-12 [3])	further results
6.5	CCCCCCCCC/C=C\CC/C=C/[C@@H](O)[C@H](CO[C@@H]1O[C@H](CO)[C@@H](O)[C@H](O)[C@H]1O)NC(=O)[C@H](O)CCCCCCCCCCCCCCCCCCCC	Active	Non-Toxic	–
2.7	CCCCCCCCC/C=C/CC/C=C/[C@@H](O)[C@H](CO[C@@H]1O[C@H](CO)[C@@H](O)[C@H](O)[C@H]1O)NC(=O)[C@H](O)CCCCCCCCCCCCCCCCCCCCCC	Active	Non-Toxic	–
22.2	CCCCCCCCC/C=C/CC/C=C/[C@@H](O)[C@H](CO[C@@H]1O[C@H](CO)[C@@H](O)[C@H](O)[C@H]1O)NC(=O)[C@H](O)CCCCCCCCCCCCCCCC	Active	Non-Toxic	–
6.9	CCCCCCCCC/C=C/CC/C=C/[C@@H](O)[C@H](CO[C@@H]1O[C@H](CO)[C@@H](O)[C@H](O)[C@H]1O)NC(=O)[C@H](O)CCCCCCCCCCCCCCCCCCCC	Active	Non-Toxic	–
20.1	CCCCCCCCC/C=C\CC/C=C/[C@@H](O)[C@H](CO[C@@H]1O[C@H](CO)[C@@H](O)[C@H](O)[C@H]1O)NC(=O)[C@H](O)CCCCCCCCCCCCCCCC	Active	Non-Toxic	–
6.6	CCCCCCCCC/C=C\CCC[C@@H](O)[C@@H](O)[C@H](CO[C@@H]1O[C@H](CO)[C@@H](O)[C@H](O)[C@H]1O)NC(=O)[C@H](O)CCCCCCCCCCCCCCCCCCCC	Active	Non-Toxic	–
2.5	CCCCCCCCC/C=C\CC/C=C/[C@@H](O)[C@H](CO[C@@H]1O[C@H](CO)[C@@H](O)[C@H](O)[C@H]1O)NC(=O)[C@H](O)CCCCCCCCCCCCCCCCCCCCCC	Active	Non-Toxic	Activity (PC-12 [4]): Active; Activity (PC-12 [5]): 2.11%; Activity (PC-12 [6]): 1.79%; Activity (PC-12 [7]): 0.62%; Activity (PC-12 [8]): Dose-dependent effect; Activity (PC-12 [9]): Active; Activity (PC-12 [10]): Dose-dependent effect; Activity (PC-12 [11]): 1.49%; Activity (PC-12 [12]): 30.63%; Activity (PC-12 [13]): Active; Activity (PC-12 [14]): 22.38%; Activity (PC-12 [15]): Active; Activity (PC-12 [16]): 1.2%; Activity (PC-12 [17]): 1.02%
8.9	CCCCCCCCC/C=C\CC/C=C/[C@@H](O)[C@H](CO[C@@H]1O[C@H](CO)[C@@H](O)[C@H](O)[C@H]1O)NC(=O)[C@H](O)CCCCCCCCCCCCCCCCCCC	Active	Non-Toxic	–
9.2	CC1=NN(c2ccccc2)C(=O)C1 [EDARAVONE]	–	–	–
29.7	CCCCCCCCC/C=C/CC/C=C/[C@@H](O)[C@H](CO[C@@H]1O[C@H](CO)[C@@H](O)[C@H](O)[C@H]1O)NC(=O)[C@H](O)CCCCCCCCCCCCCC	Active	Non-Toxic	–
12	CCCCCCCCC/C=C\CC/C=C/[C@@H](O)[C@H](CO[C@@H]1O[C@H](CO)[C@@H](O)[C@H](O)[C@H]1O)NC(=O)[C@H](O)CCCCCCCCCCCCCCCCCC	Active	Non-Toxic	–
27.1	CCCCCCCCC/C=C\CC/C=C/[C@@H](O)[C@H](CO[C@@H]1O[C@H](CO)[C@@H](O)[C@H](O)[C@H]1O)NC(=O)[C@H](O)CCCCCCCCCCCCCC	Active	Non-Toxic	–
12.4	CCCCCCCCC/C=C/CC/C=C/[C@@H](O)[C@H](CO[C@@H]1O[C@H](CO)[C@@H](O)[C@H](O)[C@H]1O)NC(=O)[C@H](O)CCCCCCCCCCCCCCCCCC	Active	Non-Toxic	–
8.8	CCCCCCCCC/C=C/CC/C=C/[C@@H](O)[C@H](CO[C@@H]1O[C@H](CO)[C@@H](O)[C@H](O)[C@H]1O)NC(=O)[C@H](O)CCCCCCCCCCCCCCCCCCC	Active	Non-Toxic	–
